# Data reported in ChEMBL document CHEMBL1828587, “Pyrazolo[1,5-a]pyrimidines, triazolo[1,5-a]pyrimidines and their tricyclic derivatives as corticotropin-releasing factor 1 (CRF₁) receptor antagonists” (Bioorg Med Chem, 2011).
# Biological target: T1, Corticotropin-releasing factor receptor 1 (Homo sapiens, UniProt P34998)
# T1 sequence (P34998 whole entry): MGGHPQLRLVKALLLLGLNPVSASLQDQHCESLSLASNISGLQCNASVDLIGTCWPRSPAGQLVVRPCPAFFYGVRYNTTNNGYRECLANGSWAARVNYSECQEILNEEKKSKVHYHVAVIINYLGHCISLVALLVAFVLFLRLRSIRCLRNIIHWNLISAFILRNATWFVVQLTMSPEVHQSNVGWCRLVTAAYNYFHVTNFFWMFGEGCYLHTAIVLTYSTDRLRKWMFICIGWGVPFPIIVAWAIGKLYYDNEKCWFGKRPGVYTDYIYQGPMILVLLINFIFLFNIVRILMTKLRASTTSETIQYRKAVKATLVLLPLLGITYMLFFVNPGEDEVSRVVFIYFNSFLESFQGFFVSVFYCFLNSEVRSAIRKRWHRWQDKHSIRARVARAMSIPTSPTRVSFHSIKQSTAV
# Experiment: Antagonist activity at human CRF1 receptor expressed in CHO-K1 cells assessed as inhibition of CRF-induced cAMP accumulation after 15 mins by cAMP enzyme immunoassay
# Format: functional, cell-based
# Method in brief: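 CRF1-expressing CHO-K1 cells seeded at 1×10^4 cells/well and cultured overnight. Cells were washed with F-12 and preincubated 10 min at 37 °C in F-12 containing 1 mmol/l IBMX. Test compound (1–10000 nmol/l) was then added together with CRF (10 nmol/l in the added medium). After 15 min at 37 °C, intracellular cAMP was measured by enzyme immunoassay. IC50 was taken from concentration–response curves.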
row,EC50,Compound
1,5.6 nM,CCc1ccc(Oc2nc3ccnn3c3c2ccn3C(CC)CC)c(OC)c1
2,97 nM,CCCN(CCC)c1cc(N(C)c2ccc(OC)cc2Cl)nc2ccnn12
3,26 nM,CCCN(CCC)c1nc(N(C)c2ccc(OC)cc2Cl)nc2ccnn12
4,76 nM,CCCN(CCC)c1cc(N(CC)c2ccc(OC)cc2Cl)nc2nccn12
5,0.7 nM,CCC(CC)n1ccc2c(Nc3ccc(OC)cc3Cl)nc3ccnn3c21
6,367 nM,CCC(CC)Nc1cc(N(C)c2ccc(OC)cc2Cl)nc2ncnn12
7,32.2 nM,CCC(CC)n1ccc2c(Cc3c(C)cc(C)cc3C)nc3ccnn3c21
8,889 nM,CCCN(CCC)c1cc(N(C)c2ccc(OC)cc2Cl)nc2ncnn12
9,46 nM,CCCN(CCC)c1c(C)c(Nc2ccc(OC)cc2Cl)nc2nccn12
10,883 nM,CCCN(CCC)c1c(OC)c(Nc2ccc(OC)cc2Cl)nc2ccnn12
11,18.6 nM,CCCN(CCC)c1cc(N(CC)c2ccc(OC)cc2Cl)nc2ccnn12

# Biological target: T1, Corticotropin-releasing factor receptor 1
# Experiment: Displacement of [125I]-CRF from human CRF1 receptor expressed in CHO-K1 cells after 2 hrs by gamma counting
# Format: cell-based
# Method in brief: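 Crude membranes were made from CRF1-expressing CHO-K1 cells in 50 mmol/l Tris-HCl with 10 mmol/l MgCl, 2 mmol/l EDTA and aprotinin. Membranes were incubated with 125I human/rat CRF (0.5 nmol/l solution added) and test compound (1~10000 nmol/L) for 2 h at room temperature. Bound and free ligand were separated by centrifugation and the pellet washed with PBS/0.01% Triton X-100, then gamma-counted. Nonspecific binding was defined with 1 µmol/l unlabeled CRF. IC50 was taken from concentration–response curves.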
row,IC50,Compound
1,213 nM,CCCN(CCC)c1cc(N(CC2CC2)c2ccc(OC)cc2Cl)nc2ccnn12
2,340 nM,CCCCc1c(Nc2ccc(OC)cc2Cl)nc2ccnn2c1N(CCC)CCC
3,308 nM,CCCN(CCC)c1c(C2CCCC2)c(Nc2ccc(OC)cc2Cl)nc2ccnn12
4,7 nM,CCc1ccc(Oc2nc3ccnn3c3c2ccn3C(CC)CC)c(OC)c1
5,20 nM,CCCN(CCC)c1cc(N(C)c2ccc(OC)cc2Cl)nc2ccnn12
6,20 nM,CCCN(CCC)c1nc(N(C)c2ccc(OC)cc2Cl)nc2ccnn12
7,42 nM,CCCN(CCC)c1cc(N(CC)c2ccc(OC)cc2Cl)nc2nccn12
8,3.2 nM,CCC(CC)n1ccc2c(Nc3ccc(OC)cc3Cl)nc3ccnn3c21
9,42 nM,CCC(CC)Nc1cc(N(C)c2ccc(OC)cc2Cl)nc2ncnn12
10,7.1 nM,CCC(CC)n1ccc2c(Cc3c(C)cc(C)cc3C)nc3ccnn3c21
11,67 nM,CCCN(CCC)c1cc(N(C)c2ccc(OC)cc2Cl)nc2nccn12
12,33 nM,CCCN(CCC)c1cc(N(C)c2ccc(OC)cc2Cl)nc2ncnn12
13,12 nM,CCCN(CCC)c1c(C)c(Nc2ccc(OC)cc2Cl)nc2nccn12
14,13 nM,CCCN(CCC)c1c(OC)c(Nc2ccc(OC)cc2Cl)nc2ccnn12
15,680 nM,CCCN(CCC)c1cc(N(CCOC)c2ccc(OC)cc2Cl)nc2ccnn12
16,31.6 nM,CCCN(CCC)c1cc(N(CC)c2ccc(OC)cc2Cl)nc2ccnn12
